This is an account of results in ChEMBL document CHEMBL4732158, “Bicyclic Ligand-Biased Agonists of S1P: Exploring Side Chain Modifications to Modulate the PK, PD, and Safety Profiles” (J Med Chem, 2021).

Each structure is given as a SMILES string. Bounds are passed on as bounds.

Data set [1] can be described thus: Ratio of drug metabolism in Lewis rat blood assessed as phosphate ester metabolite to parent drug at 2 mg/kg, po measured at 24 hrs by LC-MS/MS analysis. Type of data set: ADME, organism-based. The note with it: in vivo. In short, it runs like this:
(§1)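 Lewis rats (n = 2−4) dosed orally at 0.5, 1, 2 or 5 mg/kg; blood parent and phosphate metabolite concentrations and lymphocyte counts taken 4 and 24 h post-dose; phosphate-to-parent ratio from 24 h levels; significance versus vehicle by ANOVA with Dunnett's test.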

Data set [2] in a line: Drug concentration in Lewis rat blood assessed as concentration of parent compound at 2 mg/kg, po measured at 24 hrs by LC-MS/MS analysis. The note with it: in vivo, read-out: Ct. Format: ADME, organism-based. In outline: as §1
The subject of data set [3] is Rattus norvegicus. Kind of data set: Reduction in circulating lymphocytes count in Lewis rat at 2 mg/kg, po measured at 4 hrs by hematology analyzer based analysis. Type of data set: functional. Set-up: scale not given: the % may be the effect or the level left. The note with it: 2 mg/kg, 4 h. In short, it runs like this: (§2)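 Lewis rats (n = 2−4) dosed orally; whole-blood lymphocyte counts taken 4 h and 24 h after dosing and reduction expressed versus vehicle-treated rats. Significance by ANOVA with Dunnett's test (p < 0.05 vs vehicle). Blood levels of parent and phosphate metabolite measured at the same time points in this PK/PD screen.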

Data set [4] in a line: Drug concentration in Lewis rat blood assessed as concentration of parent compound at 2 mg/kg, po measured at 4 hrs by LC-MS/MS analysis. Format: ADME, organism-based. The note with it: Lewis, blood, read-out: Ct. In outline: as §1
Data set [5] is described as follows: Pulmonary toxicity in Lewis rat assessed as fold elevation of BAL protein content at 15 mg/kg, po by chemistry analyzer based analysis relative to control. Format: organism-based. The note with it: in vivo. In short, it runs like this: (§3)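 Lewis rats dosed orally; bronchoalveolar lavage protein measured at study end, expressed as fold over vehicle control.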

Data set [6] is described as follows: Reduction in circulating lymphocytes count in Lewis rat at 2 mg/kg, po measured at 24 hrs by hematology analyzer based analysis. Format: Functional, organism-based. Set-up: scale not given: the % may be the effect or the level left. The note with it: in vivo. In short, it runs like this: as §2
Data set [7] is described as follows: Half life in Lewis rat at 2 mg/kg, po measured at 4 to 72 hrs. The note with it: Lewis, in vivo, time 4-72 hrs. Format: ADME, organism-based. In short, it runs like this: (§4)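 Half-life estimated from oral-dosing blood PK profiles in Lewis rats sampled at four time points: 4, 24, 48 and 72 h.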
Data set [8] in a line: Reduction in circulating lymphocytes count in Lewis rat at 1 mg/kg, po measured at 24 hrs by hematology analyzer based analysis. Type of data set: organism-based. Set-up: scale not given: the % may be the effect or the level left. The note with it: in vivo. In outline:
as §1

The nature of data set [9]: Half life in Lewis rat at 1 mg/kg, po measured at 4 to 72 hrs. Type of data set: ADME, organism-based. The note with it: in vivo, time 4-72 hrs. In short, it runs like this: as §4
Data set [10] is described as follows: Drug concentration in Lewis rat blood assessed as concentration of parent compound at 1 mg/kg, po measured at 4 hrs by LC-MS/MS analysis. Type of data set: ADME, organism-based. The note with it: Lewis, blood, read-out: Ct. In short, it runs like this: as §1
Data set [11] can be described thus: AUC ratio in orally dosed cynomolgus monkey blood assessed as phosphate metabolite to parent compound. Type of data set: ADME, organism-based, Macaca fascicularis. The note with it: in vivo, po. In outline:
(§5)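 Phosphate-to-parent ratio computed as blood AUC ratio after oral dosing in rats, dogs and monkeys.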

Data set [12] in a line: Cardiotoxicity in human iPSC derived cardiomyocytes assessed as change in heart rate at 10 nM measured over 2 hrs by multi-electrode array relative to control. Type of data set: toxicity, cell-based. The note with it: stem cell-derived cardiomyocyte, 0.01 µM. In outline:
(§6)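 Phosphate metabolite of each compound prepared and tested on cultured human induced pluripotent stem cell-derived cardiomyocytes at 1 and 10 nM; beat rate change averaged over three or more replicates per concentration unless noted (some n = 2).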

Data set [13] in a line: AUC ratio in orally dosed human blood assessed as phosphate metabolite to parent compound. Format: ADME, organism-based. The note with it: po.
Data set [14] can be described thus: AUC ratio in orally dosed Beagle dog blood assessed as phosphate metabolite to parent compound. Format: ADME, organism-based, Canis lupus familiaris. The note with it: in vivo, po. In short, it runs like this: as §5
In data set [15] the test system is Rattus norvegicus. In words: Reduction in circulating lymphocytes count in Lewis rat at 1 mg/kg, po measured at 4 hrs by hematology analyzer based analysis. Type of data set: functional. More on the design: scale not given: the % may be the effect or the level left. In short, it runs like this:
as §1

A short description of data set [16]: AUC ratio in orally dosed Sprague-Dawley rat blood assessed as phosphate metabolite to parent compound. Type of data set: ADME, organism-based. The note with it: in vivo, po. In short, it runs like this: as §5
A short description of data set [17]: Drug metabolism in Lewis rat blood assessed as concentration of parent compound at 1 mg/kg, po measured at 24 hrs by LC-MS/MS analysis. Type of data set: ADME, organism-based. The note with it: Lewis, blood, read-out: Ct. In short, it runs like this:
as §1

Data set [18] can be described thus: Drug metabolism in Lewis rat blood assessed as phosphate ester metabolite to parent ratio at 1 mg/kg, po measured at 24 hrs by LC-MS/MS analysis. The note with it: in vivo.
Data set [19] is described as follows: Cardiotoxicity in human iPSC derived cardiomyocytes assessed as change in heart rate at 1 nM measured over 2 hrs by multi-electrode array relative to control. Type of data set: toxicity, cell-based. The note with it: stem cell-derived cardiomyocyte, 0.001 µM. In short, it runs like this: as §6
Data set [20] in a line: Pulmonary toxicity in Lewis rat assessed as fold elevation of BAL protein content at 1 mg/kg, po by chemistry analyzer based analysis relative to control. Format: organism-based. The note with it: in vivo. In short, it runs like this: as §3
Data set [21] is described as follows: Antimigratory activity against human T cells assessed as inhibition of S1P-induced T cell migration preincubated for 10 mins followed by addition of S1P measured after 120 mins by calcein-AM dye based fluorescence analysis. Type of data set: functional.

For the compound `COCCCC1CCc2cc([C@H]3CC[C@](N)(CO)C3)ccc2C1` (stereo in doubt; 22a), the Ratio in data set [1] worked out at 2.8. For the same compound, in data set [2], the concentration was 33 nM. Further, the values for the Activity in data set [3] and in [6] were 76% and 74%, respectively. Also, in [4], the concentration at 4 h was determined as 141 nM. Moreover, the “fold change (FC)” value in data set [5] was 3. For the same compound, the half-life (usually the time needed for the level to fall by half in the phase considered) in [7] is 13 h.
Take `CCCCCC[C@@H]1CCc2cc([C@H]3CC[C@](N)(CO)C3)ccc2C1` [BMS-986104]: the Activity in data set [8] is recorded as 76%; in data set [12] it was -33%; in [15] it was 23%; in data set [19] it was -2%. The same compound showed a half-life in data set [9] of more than 100 h. For the same compound, the concentration at 4 h in data set [10] turned out to be 36 nM. In addition, the “Ratio AUC” value in [11] amounted to 0.3; in data set [13], 0.1; in data set [14] it was 2.4; in data set [16] it was 2.5. In addition, the concentration at 24 h in [17] was found to be 51 nM. For the same compound, the Ratio in data set [18] is on record as 1.2. Besides, in data set [20], the “fold change (FC)” value was 1.1.
For `CCCCCCCCc1ccc(CCC(N)(CO)CO)cc1` [FINGOLIMOD], the “Ratio AUC” value stood at 5.9 in data set [11], 0.42 in data set [13], 3.7 in data set [14] and 5.6 in [16].
For `CCCCCC[C@@H]1CCc2cc([C@H]3CC[C@](N)(COP(=O)(O)O)C3)ccc2C1`, the IC50 (as a rule, the concentration that inhibits the measured activity by half) in data set [21] was 2.5 nM.
